Data set [1] has as its system Brassica rapa. Kind of data set: Toxicity against Brassica rapa assessed as plant growth inhibition at 100 ppm relative to untreated control. It counts as organism-based. Particulars: in vivo. A digest of the protocol:
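Seedlings held three days at 27°C in darkness, then radicle and hypocotyl lengths measured. Growth inhibition (%) calculated for each organ against control. Each experiment run three times.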

Data set [2] concerns Rhizoctonia solani. Kind of data set: Antifungal activity against Rhizoctonia solani assessed as fungal growth inhibition at 100 ppm relative to untreated control. Particulars: read-out: GI. It counts as functional. A digest of the protocol:
(§1)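 Fungus precultured on potato dextrose agar (1.5% agar) for four days at 27°C before testing. Compounds tested at 100 ppm in triplicate. Growth inhibition (%) relative to untreated control.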

For data set [3], the system named is [Sclerotium] delphinii. Description: Antifungal activity against Sclerotium delphinii assessed as fungal growth inhibition at 100 ppm relative to untreated control. Format: functional. Particulars: Agroathelia delphinii; read-out: GI. In outline: as §1

With `Cc1cc(OC(=O)/C=C/c2ccc(F)cc2)cc(=O)o1`, the “growth inhibition (GI)” value in data set [1] is given as greater than 50%. For the same compound, the inhibition of growth at 100 ppm in data set [2] was 70%; in data set [3], 30%.

For `Cc1cc(OC(=O)/C=C/c2ccc(Cl)cc2)cc(=O)o1`, in data set [1], the “growth inhibition (GI)” value is on record as greater than 60%. Also, the values for the inhibition of growth at 100 ppm in data set [2] and in data set [3] were greater than 60% and 30%, respectively.

With `Cc1cc(OC(=O)/C=C/c2ccccc2F)cc(=O)o1`, the “growth inhibition (GI)” value in data set [1] is given as 30%. In addition, the results for the inhibition of growth at 100 ppm in data set [2] and in data set [3] were 60% and greater than 40%, respectively.

Consider `Cc1cc(OC(=O)/C=C/c2cccc(F)c2)cc(=O)o1`, for which the “growth inhibition (GI)” value in data set [1] was greater than 50%. Also, the inhibition of growth at 100 ppm is greater than 60% in data set [2] and 30% in data set [3].

As for `Cc1cc(OC(=O)/C=C/c2ccc(C(C)C)cc2)cc(=O)o1`, the “growth inhibition (GI)” value in data set [1] turned out to be 20%. Besides, the figures for the inhibition of growth at 100 ppm in data set [2] and in data set [3] were 80% and no more than 50%, respectively.

As to `Cc1cc(OC(=O)/C=C/c2ccccc2Cl)cc(=O)o1`, the “growth inhibition (GI)” value in data set [1] stood at 20%. Moreover, the results for the inhibition of growth at 100 ppm in data set [2] and in data set [3] were 60% and 20%, respectively.

Take `Cc1cc(OC(=O)/C=C/c2cccc(Cl)c2)cc(=O)o1`: the “growth inhibition (GI)” value in data set [1] is reported as “<= 70%”. The inhibition of growth at 100 ppm in data set [2] was determined as 60%; in data set [3], 40%.

For `Cc1cccc(/C=C/C(=O)Oc2cc(C)oc(=O)c2)c1`, the “growth inhibition (GI)” value in data set [1] amounted to 40%. In addition, the inhibition of growth at 100 ppm was found to be 70% in data set [2] and 40% in data set [3].

Take `Cc1ccc(/C=C/C(=O)Oc2cc(C)oc(=O)c2)cc1`: the “growth inhibition (GI)” value in data set [1] was determined as 30%. Moreover, the figures for the inhibition of growth at 100 ppm in data set [2] and in data set [3] were 70% and 10%, respectively.

On to `Cc1cc(OC(=O)/C=C/c2ccccc2)cc(=O)o1`, for which the “growth inhibition (GI)” value in data set [1] came out at 30%. The inhibition of growth at 100 ppm in data set [2] is greater than 60%; in data set [3], 20%.

For the compound `Cc1cc(OC(=O)/C=C/c2ccccc2C)cc(=O)o1`, the “growth inhibition (GI)” value in data set [1] was 80%. Also, the figures for the inhibition of growth at 100 ppm in data set [2] and in data set [3] were 70% and 20%, respectively.

As to `O=C(/C=C/c1ccccc1F)Oc1cc(CCc2ccccc2)oc(=O)c1`, in data set [1], the “growth inhibition (GI)” value is given as 40%. Further, the inhibition of growth at 100 ppm in data set [2] and in data set [3] was 10% in each case.

Take `O=C(/C=C/c1cccc(F)c1)Oc1cc(CCc2ccccc2)oc(=O)c1`: in data set [1], the “growth inhibition (GI)” value came to 30%. Besides, the inhibition of growth at 100 ppm is 40% in data set [2] and greater than 30% in data set [3].

For the compound `O=C(/C=C/c1ccc(F)cc1)Oc1cc(CCc2ccccc2)oc(=O)c1`, the “growth inhibition (GI)” value in data set [1] worked out at 40%. For the same compound, the inhibition of growth at 100 ppm in data set [2] and in data set [3] was 10% each time.

For the compound `O=C(/C=C/c1ccc(Cl)cc1)Oc1cc(CCc2ccccc2)oc(=O)c1`, the “growth inhibition (GI)” value in data set [1] came to 20%. For the same compound, the values for the inhibition of growth at 100 ppm in data set [2] and in data set [3] were 10% and greater than 30%, respectively.

In the case of `O=C(/C=C/c1cccc(Cl)c1)Oc1cc(CCc2ccccc2)oc(=O)c1`, the “growth inhibition (GI)” value in data set [1] is 50%. Also, the inhibition of growth at 100 ppm in data set [2] stood at 40%; in data set [3] it was 10%.

As to `O=C(/C=C/c1ccccc1Cl)Oc1cc(CCc2ccccc2)oc(=O)c1`, the “growth inhibition (GI)” value in data set [1] is on record as 30%. Also, the values for the inhibition of growth at 100 ppm in data set [2] and in data set [3] were 40% and greater than 30%, respectively.

Regarding `Cc1cccc(/C=C/C(=O)Oc2cc(CCc3ccccc3)oc(=O)c2)c1`, the “growth inhibition (GI)” value in data set [1] is reported as 40%. In addition, the inhibition of growth at 100 ppm in data set [2] worked out at 50%; in data set [3] it was 30%.

With `Cc1ccc(/C=C/C(=O)Oc2cc(CCc3ccccc3)oc(=O)c2)cc1`, in data set [1], the “growth inhibition (GI)” value is 30%. Besides, the values for the inhibition of growth at 100 ppm in data set [2] and in data set [3] were 50% and no more than 10%, respectively.

For `CC(C)c1ccc(/C=C/C(=O)Oc2cc(CCc3ccccc3)oc(=O)c2)cc1`, in data set [1], the “growth inhibition (GI)” value was 10%. In addition, the inhibition of growth at 100 ppm was 40% in data set [2] and greater than 30% in data set [3].

On to `O=C(/C=C/c1ccccc1)Oc1cc(CCc2ccccc2)oc(=O)c1`, for which the “growth inhibition (GI)” value in data set [1] was determined as 30%. The inhibition of growth at 100 ppm was 20% in data set [2] and 30% in data set [3].

For `Cc1ccccc1/C=C/C(=O)Oc1cc(CCc2ccccc2)oc(=O)c1`, in data set [1], the “growth inhibition (GI)” value is reported as greater than 60%. Besides, the figures for the inhibition of growth at 100 ppm in data set [2] and in data set [3] were 50% and 40%, respectively.

As for `Cc1cc(O)cc(=O)o1` [4-HYDROXY-6-METHYLPYRAN-2-ONE], the inhibition of growth at 100 ppm in data set [2] is no more than 10%; in data set [3] it was 20%.

Consider `COc1cc(CCc2ccccc2)oc(=O)c1` [DIHYDRO-5,6-DEHYDROKAWAIN], for which the “growth inhibition (GI)” value in data set [1] is 0%. Also, the inhibition of growth at 100 ppm in data set [2] and in data set [3] was 50% each time.

For the origin of these results see ChEMBL document CHEMBL3046618, “Syntheses and biological activities of pyranyl-substituted cinnamates” (Biosci Biotechnol Biochem, 2001).
